Measurements reported in ChEMBL document CHEMBL2407001, “Synthesis, in vitro antifungal activity and in silico study of 3-(1,2,4-triazol-1-yl)flavanones” (2013).
Values after ≈ are worked out from the molar mass of the structure shown.

How the values were obtained:
Type in all cases: functional
Aspergillus niger = experiment: Antifungal activity against Aspergillus niger ATCC 16404 after 24 to 72 hrs by microdilution method
How it was run: (§1)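 Broth microdilution MIC in U-bottom 96-well plates. Compound stock made in Sabouraud dextrose broth/DMSO (9:1) and serially diluted with SDB. Fungal suspension (1 × 10^3 CFU/mL) added to give a final inoculum of 0.5 × 10^3 CFU/mL. Plates incubated at 35 °C and read at 24, 48 and 72 h. MIC is the lowest concentration with no visible growth compared with a drug-free control well.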

Saccharomyces cerevisiae [1] = experiment: Antifungal activity against Saccharomyces cerevisiae ATCC 9763 after 24 to 72 hrs by microdilution method; how it was run: as §1
Saccharomyces cerevisiae [2] = experiment: Antifungal activity against Saccharomyces cerevisiae NCYC 694 after 24 to 72 hrs by microdilution method; how it was run: as §1
Nakaseomyces glabratus = experiment: Antifungal activity against Candida glabrata ATCC 90030 after 24 to 72 hrs by microdilution method; how it was run: as §1
Candida albicans [3] = experiment: Antifungal activity against Candida albicans ATCC 10231 after 24 to 72 hrs by microdilution method; how it was run: as §1
Candida albicans [4] = experiment: Ratio of fluconazole MIC to compound MIC for Candida albicans ATCC 10231
Saccharomyces cerevisiae [5] = experiment: Ratio of fluconazole MIC to compound MIC for Saccharomyces cerevisiae NCYC 694

Row | Compound | MIC (Aspergillus niger) | MIC (Saccharomyces cerevisiae [1]) | MIC (Saccharomyces cerevisiae [2]) | MIC (Nakaseomyces glabratus) | MIC (Candida albicans [3]) | Ratio (Candida albicans [4]) | Ratio (Saccharomyces cerevisiae [5])
1 | O=C1c2ccccc2O[C@@H](c2ccccc2)[C@@H]1n1cncn1 (relative stereo) | > 62.5 µg/mL | 125 µg/mL (≈ 429 µM) | > 125 µg/mL | > 62.5 µg/mL | 31.3 µg/mL (≈ 107 µM) | – | –
2 | O=C1c2ccccc2O[C@@H](c2ccc(Cl)cc2)[C@@H]1n1cncn1 (relative stereo) | > 62.5 µg/mL | 3.9 µg/mL (≈ 12 µM) | > 125 µg/mL | > 62.5 µg/mL | 3.9 µg/mL (≈ 12 µM) | – | –
3 | O=C1c2ccccc2O[C@@H](c2ccc(F)cc2)[C@@H]1n1cncn1 (relative stereo) | > 62.5 µg/mL | 3.9 µg/mL (≈ 12.6 µM) | 0.98 µg/mL (≈ 3.17 µM) | 31.3 µg/mL (≈ 101 µM) | 3.9 µg/mL (≈ 12.6 µM) | 8 | 16
4 | Cc1ccc([C@@H]2Oc3ccccc3C(=O)[C@H]2n2cncn2)cc1 (relative stereo) | > 62.5 µg/mL | > 125 µg/mL | > 125 µg/mL | > 62.5 µg/mL | > 125 µg/mL | – | –
5 | COc1ccc([C@@H]2Oc3ccccc3C(=O)[C@H]2n2cncn2)cc1 (relative stereo) | > 62.5 µg/mL | 125 µg/mL (≈ 389 µM) | > 125 µg/mL | > 62.5 µg/mL | > 125 µg/mL | – | –
6 | O=C1c2ccccc2O[C@@H](c2cccc(Cl)c2)[C@@H]1n1cncn1 (relative stereo) | > 62.5 µg/mL | > 125 µg/mL | 1.95 µg/mL (≈ 5.99 µM) | 62.5 µg/mL (≈ 192 µM) | 3.9 µg/mL (≈ 12 µM) | 8 | 8
7 | O=C1c2ccccc2O[C@@H](c2cccc(F)c2)[C@@H]1n1cncn1 (relative stereo) | > 62.5 µg/mL | 15.6 µg/mL (≈ 50.4 µM) | > 125 µg/mL | > 62.5 µg/mL | 15.6 µg/mL (≈ 50.4 µM) | 2 | –
8 | COc1cccc([C@@H]2Oc3ccccc3C(=O)[C@H]2n2cncn2)c1 (relative stereo) | > 62.5 µg/mL | > 125 µg/mL | > 125 µg/mL | > 62.5 µg/mL | > 125 µg/mL | – | –
9 | O=C1c2ccccc2O[C@@H](c2ccccc2Cl)[C@@H]1n1cncn1.O=[N+]([O-])O (relative stereo) | > 62.5 µg/mL | 125 µg/mL | > 125 µg/mL | > 62.5 µg/mL | > 125 µg/mL | – | –
10 | COc1ccccc1[C@@H]1Oc2ccccc2C(=O)[C@H]1n1cncn1.O=[N+]([O-])O (relative stereo) | > 62.5 µg/mL | > 125 µg/mL | > 125 µg/mL | > 62.5 µg/mL | > 125 µg/mL | – | –
11 | O=C1c2ccccc2O[C@@H](c2ccc(Cl)cc2Cl)[C@@H]1n1cncn1 (relative stereo) | > 62.5 µg/mL | 31.3 µg/mL (≈ 86.9 µM) | 31.3 µg/mL (≈ 86.9 µM) | > 62.5 µg/mL | 125 µg/mL (≈ 347 µM) | – | –
12 | O/N=C1\c2ccccc2O[C@@H](c2ccccc2)[C@@H]1n1cncn1 (relative stereo) | > 62.5 µg/mL | 125 µg/mL (≈ 408 µM) | > 125 µg/mL | > 62.5 µg/mL | > 125 µg/mL | – | –
13 | O/N=C1\c2ccccc2O[C@@H](c2ccc(Cl)cc2Cl)[C@@H]1n1cncn1 (relative stereo) | > 62.5 µg/mL | 62.5 µg/mL (≈ 167 µM) | > 125 µg/mL | > 62.5 µg/mL | > 125 µg/mL | – | –
14 | OC(Cn1cncn1)(Cn1cncn1)c1ccc(F)cc1F [FLUCONAZOLE] | > 125 µg/mL | 15.6 µg/mL (≈ 50.9 µM) | 15.6 µg/mL (≈ 50.9 µM) | 31.3 µg/mL (≈ 102 µM) | 31.3 µg/mL (≈ 102 µM) | – | –
15 | CC(=O)N1CCN(c2ccc(OCC3COC(Cn4ccnc4)(c4ccc(Cl)cc4Cl)O3)cc2)CC1 (stereo unspecified) [KETOCONAZOLE] | 15.6 µg/mL (≈ 29.4 µM) | – | – | – | – | – | –
